Results published in ChEMBL document CHEMBL4825712.
Active and inactive are the calls of the source. No cut-off for these calls is given here.

Key:
[1] = system: A549; test: Cytotoxicity against human A549 cells by MTT assay; format: cell-based
Procedure, shortened: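 MTT assay run according to the manufacturer's instructions, concurrently with NP immunostaining of infected A549 cultures.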

[2] = system: Influenza A virus; test: Antiviral activity against Influenza A virus A/WSN/33(H1N1)-PB2-Nanoluc virus infected in human A549 cells assessed as decrease in Nano-luc pretreated for 2 hr followed viral infection incubated for 24 hrs by Nano-Glo luminescence assay; format: functional, organism-based; details: A/WSN/1933(H1N1)
Procedure, shortened: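 A549 cells were treated with a range of compound concentrations for 2 h, then infected with WSN-PB2-Nanoluc (NanoLuc fused to PB2) at MOI 0.02 for 24 h. Cells were lysed in Renilla lysis buffer and luminescence read with Nano-Glo substrate on equal lysate volumes. IC50 was derived from the dose-response.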

[3] = system: Influenza A virus; test: Antiviral activity against Influenza A virus A/California/07/2009 (HIN1) infected in human A549 cells assessed as reduction in infected cells up to 25 uM pretreated for 1 hr; format: functional, organism-based; details: A/California/07/2009(H1N1), dose microM <=25, time 1.0 hrs
[4] = system: Influenza A virus; test: Antiviral activity against Influenza A virus A/Wyoming/03/2003 (H3N2) infected in human A549 cells assessed as reduction in infected cells up to 25 uM pretreated for 1 hr; format: functional, organism-based; details: dose microM <=25, time 1.0 hrs
[5] = system: Influenza A virus; test: Antiviral activity against Influenza A virus A/WSN/33(H1N1) infected in human A549 cells assessed as viral replication measured after 24 hrs by immunofluorescence microscopy; format: functional, organism-based; details: A/WSN/1933(H1N1); for IC50: A549, 24 h; for IC90: A549, time 24 hrs
Procedure, shortened: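 A549 cells were infected with A/WSN/33 at MOI 0.01 for 24 h, then fixed in 4% formaldehyde and permeabilized with 0.1% Triton X-100. They were immunostained for NP with an Alexa-488 secondary plus DAPI and imaged on an image cytometer. Percent infection = NP-positive cells divided by total cells.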

[6] = Selectivity index, ratio of CC50 for human A549 cells to IC50 for antiviral activity against Influenza A virus A/WSN/33(H1N1) infected in human A549 cells; format: toxicity, cell-based; details: read-out: Selectivity Index
Procedure, shortened: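 Ratio of CC50 to IC50. IC50 came from A549 cells pretreated 2 h with compound, then infected 24 h with WSN-PB2-Nanoluc at MOI 0.02 and read by Nano-Glo luminescence. CC50 was measured by CellTiter-Glo.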

[7] = system: Influenza A virus; test: Antiviral activity against Influenza A virus A/WSN/33(H1N1) infected in human A549 cells assessed as reduction in M mRNA level by smRNA FISH followed by fluorescence microscopy; format: functional, organism-based; details: A/WSN/1933(H1N1)
Procedure, shortened: (§1)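 A549 cells on gelatin-coated coverslips were infected with WSN at MOI 2 for 8 h. Cells were fixed in 4% PFA, held in 70% ethanol for 12 h at 4 °C, and hybridized with M, HA or NS smRNA-FISH probes at 37 °C for 4 h. After a formamide/SSC wash, nuclei were stained with Hoechst and imaged by fluorescence microscopy.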

[8] = system: Influenza A virus; test: Antiviral activity against Influenza A virus A/WSN/33(H1N1) infected in human A549 cells assessed as reduction in HA mRNA level by smRNA FISH followed by fluorescence microscopy; format: functional, organism-based; details: A/WSN/1933(H1N1); procedure, shortened: as §1
[9] = system: Influenza A virus; test: Antiviral activity against Influenza A virus A/WSN/33(H1N1) infected in human A549 cells assessed as reduction in NS mRNA level by smRNA FISH followed by fluorescence microscopy; format: functional, organism-based; details: A/WSN/1933(H1N1); procedure, shortened: as §1
[10] = system: Influenza A virus; test: Antiviral activity against Influenza A virus A/WSN/33(H1N1) infected in human A549 cells assessed as reduction in poly(A) RNA/GAPDH mRNA level at 1 uM by smRNA FISH followed by fluorescence microscopy; format: functional, organism-based; details: A/WSN/1933(H1N1)
[11] = system: Influenza A virus; test: Antiviral activity against Influenza A virus A/WSN/33(H1N1) infected in human A549 cells assessed as reduction in HA mRNA level by qRT-PCR analysis; format: functional, organism-based; details: A/WSN/1933(H1N1)
Procedure, shortened: (§2)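 A549 cells were pretreated for 1 h with 0.5 or 1 μM compound or 0.1% DMSO. They were then infected with A/WSN/33 at MOI 2 for 8 h with compound still present. Total RNA was isolated, reverse transcribed and analysed by qPCR for viral HA, NS1, M1 and M2 mRNA. Three independent experiments; mean ± SD.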

[12] = system: Influenza A virus; test: Antiviral activity against Influenza A virus A/WSN/33(H1N1) infected in human A549 cells assessed as reduction in NS1 mRNA level by qRT-PCR analysis; format: functional, organism-based; details: A/WSN/1933(H1N1); procedure, shortened: as §2
[13] = system: Influenza A virus; test: Antiviral activity against Influenza A virus A/WSN/33(H1N1) infected in human A549 cells assessed as reduction in M1 mRNA level by qRT-PCR analysis; format: functional, organism-based; details: A/WSN/1933(H1N1); procedure, shortened: as §2
[14] = system: Influenza A virus; test: Antiviral activity against Influenza A virus A/WSN/33(H1N1) infected in human A549 cells assessed as reduction in M2 mRNA level by qRT-PCR analysis; format: functional, organism-based; details: A/WSN/1933(H1N1); procedure, shortened: as §2
[15] = system: Influenza A virus; test: Antiviral activity against Influenza A virus A/WSN/33(H1N1) infected in human Primary bronchial epithelial cells assessed as reduction in M1 mRNA level at 1 uM by qRT-PCR analysis; format: functional, organism-based; details: A/WSN/1933(H1N1), Primary bronchial epithelial cell
[16] = system: Influenza A virus; test: Antiviral activity against Influenza A virus A/WSN/33(H1N1)-PB2-Nanoluc virus infected in human HCT-116 cells assessed as decrease in Nano-luc at 1 uM pretreated for 1 hr followed viral infection incubated for 24 hrs by Nano-Glo luminescence assay; format: functional, organism-based; details: A/WSN/1933(H1N1)
[17] = system: Influenza A virus; test: Antiviral activity against Influenza A virus A/WSN/33(H1N1) infected in human A549 cells assessed as reduction in HA level at 1 uM pretreated for 8 hrs measured by Western blot analysis; format: functional, organism-based; details: A/WSN/1933(H1N1)
Procedure, shortened: (§3)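 A549 cells were pretreated with 1 μM compound or 0.1% DMSO, then infected with A/WSN/33 at MOI 2 for 8 h. Lysates were analysed by western blot for viral proteins, with β-actin as loading control. Three independent experiments.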

[18] = system: Influenza A virus; test: Antiviral activity against Influenza A virus A/WSN/33(H1N1) infected in human A549 cells assessed as reduction in NP level at 1 uM pretreated for 8 hrs measured by Western blot analysis; format: functional, organism-based; details: A/WSN/1933(H1N1); procedure, shortened: as §3
[19] = system: Influenza A virus; test: Antiviral activity against Influenza A virus A/WSN/33(H1N1) infected in human A549 cells assessed as reduction in M1 level at 1 uM pretreated for 8 hrs measured by Western blot analysis; format: functional, organism-based; details: A/WSN/1933(H1N1); procedure, shortened: as §3
[20] = system: Influenza A virus; test: Antiviral activity against Influenza A virus A/WSN/33(H1N1) infected in human A549 cells assessed as reduction in M mRNA level at 1 uM pretreated 1 hr before viral infection by smRNA FISH followed by fluorescence microscopy; format: functional, organism-based; details: A/WSN/1933(H1N1)
Procedure, shortened: (§4)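 A549 cells received 1 μM compound either 1 h before infection or 1 h after infection. Infection was with WSN at MOI 2 for 8 h. Viral M mRNA was detected by smRNA-FISH and fluorescence microscopy.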

[21] = system: Influenza A virus; test: Antiviral activity against Influenza A virus A/WSN/33(H1N1) infected in human A549 cells assessed as reduction in M mRNA level at 1 uM treated 1 hr after viral infection by smRNA FISH followed by fluorescence microscopy; format: functional, organism-based; details: A/WSN/1933(H1N1); procedure, shortened: as §4
[22] = system: Influenza A virus; test: Antiviral activity against Influenza A virus A/WSN/33(H1N1) infected in human A549 cells assessed as reduction in M1 protein level at 1 uM treated 1 hr after viral infection by Western blot analysis; format: functional, organism-based; details: A/WSN/1933(H1N1)
Procedure, shortened: (§5)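 A549 cells received 1 μM compound 1 h before infection, or 1 h or 2 h after infection. Infection was with WSN at MOI 2 for 8 h. Lysates were analysed by western blot for viral proteins.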

[23] = system: Influenza A virus; test: Antiviral activity against Influenza A virus A/WSN/33(H1N1) infected in human A549 cells assessed as reduction in NP protein level at 1 uM treated 1 hr after viral infection by Western blot analysis; format: functional, organism-based; details: A/WSN/1933(H1N1); procedure, shortened: as §5
[24] = target: Hemagglutinin (Influenza A virus (A/Puerto Rico/8/1934(H1N1))) (UniProt P03452); test: Inhibition of Influenza A virus A/WSN/33(H1N1) hemagglutinin assessed as inhibition of HA-mediated chicken erythrocytes membrane fusion at 0.08 to 5 uM incubated for 30 mins pH 5 by hemolysis inhibition assay; details: Influenza A virus (A/WSN/1933(H1N1)), dose 0.08-5 µM
Sequence of Hemagglutinin (Influenza A virus (A/Puerto Rico/8/1934(H1N1))) (P03452 whole entry, the tested form may be a part): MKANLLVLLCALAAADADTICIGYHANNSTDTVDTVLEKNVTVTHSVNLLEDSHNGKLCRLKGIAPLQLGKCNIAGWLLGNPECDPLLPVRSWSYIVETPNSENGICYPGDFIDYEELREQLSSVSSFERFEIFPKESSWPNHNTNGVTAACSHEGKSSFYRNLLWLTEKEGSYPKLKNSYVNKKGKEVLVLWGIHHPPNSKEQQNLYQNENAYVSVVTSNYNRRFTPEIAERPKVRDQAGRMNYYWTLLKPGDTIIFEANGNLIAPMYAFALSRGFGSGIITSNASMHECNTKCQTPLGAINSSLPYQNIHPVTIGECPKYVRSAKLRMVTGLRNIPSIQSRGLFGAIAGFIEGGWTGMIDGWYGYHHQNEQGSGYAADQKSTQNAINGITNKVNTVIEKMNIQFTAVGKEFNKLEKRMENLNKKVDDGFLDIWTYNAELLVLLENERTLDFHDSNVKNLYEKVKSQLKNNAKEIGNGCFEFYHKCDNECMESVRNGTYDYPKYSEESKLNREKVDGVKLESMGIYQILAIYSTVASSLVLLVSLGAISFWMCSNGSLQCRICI
Procedure, shortened: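 Chicken erythrocyte suspension was incubated on ice with WSN, with or without compound at a range of concentrations. The mixture was acidified to pH 5 and incubated at 37 °C for 30 min. NADH released by lysis was read at 340 as the fusion measure. Data are % of DMSO control; means of triplicates ± SD.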

[25] = system: Influenza A virus; test: Antiviral activity against Influenza A virus wild-type A/WSN/1933 (H1N1) infected in human A549 cells assessed as log reduction in viral titer at 25 uM by standard plaque assay; format: functional, organism-based
Procedure, shortened: (§6)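 A549 cells were infected in the absence or presence of 25 μM compound. For A/WSN/1933 the MOI was 0.01 and infection ran 24 h. For A/Panama/1999 the MOI was 0.1 and infection ran 48 h. Viral titers were determined by standard plaque assay.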

[26] = system: Influenza A virus; test: Antiviral activity against Influenza A virus A/Vietnam/2506/2004 (H5N1) infected in human A549 cells assessed as log reduction in viral titer at 25 uM by standard plaque assay; format: functional, organism-based
[27] = system: Influenza A virus; test: Antiviral activity against Influenza A virus A/Panama/1999 (H3N2) infected in human A549 cells assessed as log reduction in viral titer at 25 uM by standard plaque assay; format: functional, organism-based; procedure, shortened: as §6

SMILES: C#CCN(c1cccc(N=[N+]=[N-])c1)S(=O)(=O)c1cc(Cl)ccc1Cl
- CC10 [1]: > 25 µM
- IC50 [2]: 136 µM

SMILES: O=S(=O)(c1cc(Cl)ccc1Cl)N1CCCc2cc(Cl)ccc21
- CC10 [1]: > 5 µM
- IC50 [2]: > 5 µM

SMILES: CCN(c1ccc(Cl)cc1C)S(=O)(=O)c1cc(Cl)ccc1Cl
- Activity [3]: Active
- Activity [4]: Active
- IC50 [5]: 0.034 µM
- IC90 [5]: 0.5 µM
- CC10 [1]: > 5 µM
- CC50 [1]: > 5 µM
- selectivity ratio [6]: > 147

SMILES: C#CCCC1(CCN(c2ccc(Cl)cc2C)S(=O)(=O)c2cc(Cl)ccc2Cl)N=N1
- CC10 [1]: > 25 µM
- IC50 [2]: > 5 µM

SMILES: CCN(c1ccc(F)cc1F)S(=O)(=O)c1cc(Cl)ccc1Cl
- Activity [3]: Active
- Activity [4]: inactive
- IC50 [5]: 0.052 µM
- IC90 [5]: 0.9 µM
- CC10 [1]: > 5 µM
- CC50 [1]: > 5 µM
- selectivity ratio [6]: > 96

SMILES: CCN(c1ccccc1C)S(=O)(=O)c1cc(Cl)ccc1Cl
- Activity [7]: Active
- Activity [8]: Active
- Activity [9]: Active
- Activity [10]: inactive
- Activity [11]: Active
- Activity [12]: Active
- Activity [13]: Active
- Activity [14]: Active
- Activity [15]: Active
- IC50 [16]: 16.8 µM
- Activity [17]: Active
- Activity [18]: Active
- Activity [19]: Active
- Activity [20]: Active
- Activity [21]: Active
- Activity [22]: Active
- Activity [23]: Active
- Activity [24]: Active
- Activity [25]: Active
- Activity [26]: Active
- Activity [27]: Active
- Activity [3]: Active
- Activity [4]: inactive
- IC50 [5]: 0.04 µM
- IC90 [5]: 1.2 µM
- CC10 [1]: > 25 µM
- CC50 [1]: > 25 µM
- selectivity ratio [6]: > 625

SMILES: CCN(C(=O)c1cc(Cl)ccc1Cl)c1ccc(Cl)cc1C
- CC10 [1]: > 5 µM
- IC50 [2]: > 5 µM

SMILES: O=S(=O)(c1cc(Cl)ccc1Cl)N1CCc2cc(Cl)ccc21
- CC10 [1]: > 5 µM
- IC50 [2]: > 5 µM

SMILES: C#CCCC1(CCOC(=O)Cc2ccc(N(CC)S(=O)(=O)c3cc(Cl)ccc3Cl)cc2)N=N1
- CC10 [1]: > 25 µM
- IC50 [2]: > 5 µM
